Activity calls are given as the source filed them. No cut-off for these calls is given here.
What was measured:
[1] = tested on: Mus musculus; experiment: Induction of sleep in C57BL/6 mouse assessed as increased rapid eye movement sleep proportion at 50 mg/kg, po measured during 1 hr by EEG/EMG analysis relative to vehicle-treated control; format: functional, organism-based; design: dose 50 mg/kg
Method in brief: (§1)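 Male C57Bl/6 mice with implanted cortical EEG screw electrodes and EMG, recovered 2 weeks, 12 h/12 h light/dark cycle. Crossover: vehicle (0.5% methylcellulose, 10 mL/kg po) on day 2, compound po on day 3, each given 5–15 min before lights-off. 23 h recordings; EEG filtered 0.3–30 Hz, EMG 5–30 Hz; 10 s epochs scored as wake, NREM or REM from EEG/EMG and infrared motility.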

[2] = tested on: Brain; experiment: Fraction unbound in C57BL/6 mouse brain at 50 mg/kg, po after 1 hr by LC-MS/MS analysis; format: ADME, organism-based; design: dose 50 mg/kg, route oral; conditions: in vivo
Method in brief: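 Unbound fraction assessed in mouse brain homogenate by a slightly adapted literature method, measured separately from the dosed animals. Free brain level obtained by multiplying fraction unbound by brain concentration from the 50 mg/kg po satellite group at 60 min. Mean ± SD, n = 3.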

[3] = tested on: Mus musculus; experiment: Induction of sleep in C57BL/6 mouse assessed as increase in non-rapid eye movement at 50 mg/kg, po measured during 4 hrs by EEG/EMG analysis relative to vehicle-treated control; format: functional, organism-based; design: dose 50 mg/kg; method in brief: as §1
[4] = tested on: Mus musculus; experiment: Induction of sleep in C57BL/6 mouse assessed as increase in total sleep time at 50 mg/kg, po measured during first 4 hrs by EEG/EMG analysis relative to vehicle-treated control
[5] = Drug uptake in C57BL/6 mouse blood at 50 mg/kg after 1 hr by LC-MS/MS analysis; format: ADME, organism-based; design: dose 50 mg/kg; conditions: read-out: Drug uptake
Method in brief: (§2)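 Satellite PK group: oral gavage of 50 mg/kg suspended in 0.5% w/v methylcellulose in water, 10 mL/kg. Blood and brain taken after decapitation at 15 and 60 min post-dose, n = 3 mice per time point, stored at −20 °C. Brain homogenised in 2 mM KH₂PO₄; acetonitrile quench with internal standard; LC/MS/MS against six-level calibration curve. Mean ± SD reported.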

[6] = molecular target: T1, Orexin receptor type 2 (Mus musculus, UniProt P58308); experiment: Antagonist activity at mouse OX2 receptor expressed in HEK cells assessed as inhibition of orexin A-induced Ca2+ accumulation after 1 hr by Fluo-4-AM staining-based FLIPR assay; format: functional, cell-based, HEK293
T1 sequence (P58308 whole entry): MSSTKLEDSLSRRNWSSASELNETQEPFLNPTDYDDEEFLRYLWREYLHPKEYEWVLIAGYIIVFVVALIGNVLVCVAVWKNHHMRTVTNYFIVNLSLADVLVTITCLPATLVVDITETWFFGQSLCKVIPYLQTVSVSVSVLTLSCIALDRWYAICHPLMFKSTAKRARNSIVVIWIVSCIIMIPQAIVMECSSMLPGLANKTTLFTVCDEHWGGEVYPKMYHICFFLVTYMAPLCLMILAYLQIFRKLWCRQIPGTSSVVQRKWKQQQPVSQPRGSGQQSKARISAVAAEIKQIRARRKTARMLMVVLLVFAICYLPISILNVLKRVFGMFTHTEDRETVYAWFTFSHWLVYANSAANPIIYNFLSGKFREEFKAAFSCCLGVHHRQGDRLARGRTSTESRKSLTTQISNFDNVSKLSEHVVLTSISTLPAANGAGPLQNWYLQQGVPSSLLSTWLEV

[7] = tested on: Brain; experiment: Drug uptake in C57BL/6 mouse brain at 50 mg/kg after 1 hr by LC-MS/MS analysis; format: ADME, organism-based; design: dose 50 mg/kg; conditions: in vivo; method in brief: as §2
[8] = tested on: Mus musculus; experiment: Effect on locomotion in C57BL/6 mouse assessed as reduction of motility at 50 mg/kg, po measured up to 4 hrs; format: functional, organism-based; design: dose 50 mg/kg
Method in brief: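 Mice habituated, then dosed orally immediately before lights-off (15:00, start of active phase); vehicle 0.5% methylcellulose in water. Inactivity = any minute with no infrared beam breaks. Per-animal difference between inactivity 15:00–19:00 post-dose and the same 4 h during habituation 24 h earlier. n = 6; one-way ANOVA with Dunnett's test versus vehicle.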

[9] = molecular target: T2, Orexin/Hypocretin receptor type 1 (Mus musculus, UniProt P58307); experiment: Antagonist activity at mouse OX1 receptor expressed in CHO cells assessed as inhibition of orexin A-induced Ca2+ accumulation after 1 hr by Fluo-4-AM staining-based FLIPR assay; format: functional, cell-based
T2 sequence (P58307 whole entry): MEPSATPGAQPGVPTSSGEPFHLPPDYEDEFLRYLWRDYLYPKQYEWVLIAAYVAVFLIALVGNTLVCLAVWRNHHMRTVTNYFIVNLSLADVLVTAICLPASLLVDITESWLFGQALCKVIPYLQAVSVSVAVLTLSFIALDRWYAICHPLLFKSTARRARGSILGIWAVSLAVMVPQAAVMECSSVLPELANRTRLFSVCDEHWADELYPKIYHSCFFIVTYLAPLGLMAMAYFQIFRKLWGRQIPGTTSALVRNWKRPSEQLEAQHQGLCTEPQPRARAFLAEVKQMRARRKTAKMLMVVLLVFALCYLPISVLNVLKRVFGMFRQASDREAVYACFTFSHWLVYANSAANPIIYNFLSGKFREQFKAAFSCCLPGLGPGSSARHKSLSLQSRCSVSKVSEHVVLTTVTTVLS

[10] = tested on: Mus musculus; experiment: Induction of sleep in C57BL/6 mouse assessed as increase in rapid eye movement at 50 mg/kg, po measured during 4 hrs by EEG/EMG analysis relative to vehicle-treated control; format: functional, organism-based; design: dose 50 mg/kg; method in brief: as §1

Cc1ccc(-n2nccn2)c(C(=O)N2CCN(c3nc4cc(Cl)ccc4o3)CC[C@H]2C)c1 [SUVOREXANT]
Activity [1]: Active
Fu [2]: 0.65%
Activity [3]: Active
Activity [4]: Active
concentration at 1 h [5]: 10.5 µM
Ki [6]: 8.71 nM
Drug uptake [7]: 10329 pmol/g
Activity [8]: Active
Ki [9]: 1.7 nM
Activity [10]: Active
